Screening data deposited in PubChem by several laboratories.
EBV gp42 inh: blocks Epstein-Barr virus glycoprotein 42 binding; Q1HVG2; Fluorescence polarization binding assay, mP read-out; inhibition, % (tested at 21.74 µM); hit rate 0.42% among 220,000; in the data active means inhibition above about 50%
Target sequence (Q1HVG2 whole entry, looked up): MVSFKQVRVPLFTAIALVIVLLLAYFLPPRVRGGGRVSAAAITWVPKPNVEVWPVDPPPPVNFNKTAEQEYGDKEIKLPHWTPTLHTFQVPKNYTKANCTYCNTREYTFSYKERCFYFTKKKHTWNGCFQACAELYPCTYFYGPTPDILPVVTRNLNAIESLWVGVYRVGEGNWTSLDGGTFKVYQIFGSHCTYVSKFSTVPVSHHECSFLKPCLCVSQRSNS
Mcl-1 Bim block: human Bim-Mcl-1 interaction inhibition; Q07820; Bead-based flow cytometry, Bim peptide-Mcl-1 binding; inhibition, % at 10 µM; hit rate 0.1% among 190,000; AID 1009; in the data active means inhibition above about 40%;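 further: 0% = no compound tracer wells and 100% = peptide blocker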
RBBP9 inh: blocks human serine hydrolase RBBP9; O75884; recombinant RBBP9, FP-Rh probe fluorescence polarization; inhibition, % at 7.94 µM; hit rate 0.2% among 220,000;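 active means inhibition above the campaign mean of all tested compounds plus 3 SD, cut at about 14% in these data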;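 further: plate controls were DMSO wells with RBBP9 for no effect and wells lacking RBBP9 protein for full effect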
Target sequence (O75884 whole entry, looked up): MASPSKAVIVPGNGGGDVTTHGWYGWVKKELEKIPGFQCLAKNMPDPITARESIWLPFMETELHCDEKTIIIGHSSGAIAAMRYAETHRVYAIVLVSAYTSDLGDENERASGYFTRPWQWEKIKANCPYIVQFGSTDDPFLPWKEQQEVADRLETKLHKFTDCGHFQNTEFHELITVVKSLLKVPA
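Controls: DMSO-treated enzyme wells and wells lacking RBBP9 | Material: RBBP9 protein | Technique: Fluorescence polarization | Replication: Single well per compound, no replicates | Buffer or medium: Tris-NaCl-Pluronic buffer, pH 8.0 | Timing: 30 min compound preincubation, 45 min probe labeling, 25 °C | Read-out basis: Percent inhibition from mP, scaled between DMSO and no-protein wells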
Mcl1-Noxa inh: Mcl-1/Noxa interaction inhibition; TR-FRET Mcl-1/Noxa peptide binding, 2 h; inhibition, % at 21.7 µM; hit rate 1.5% among 220,000; AID 1022;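 active means compounds that cut the protein-peptide binding signal by more than 50% relative to plate controls in a single-dose test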;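 further: His-tagged Mcl-1 with rhodamine Noxa BH3 peptide and terbium anti-His antibody; 0% = Mcl-1 plus Noxa peptide wells and 100% = peptide-only wells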
Mcl1-Bid inh: disrupts binding of human Mcl-1 to Bid peptide | Q07820 | hit rate 0.97% among 220,000 | inhibition, % at 21.7 µM | TR-FRET Mcl-1/Bid-Dy647 peptide binding, 1536-well;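 active means compounds that cut the binding signal by more than half at the single screening dose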;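 further: His-tagged Mcl-1 with europium anti-His antibody binding Bid BH3 peptide; 0% = Mcl-1 plus peptide wells and 100% = peptide-only wells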
MCL1 BIM primary: inhibitors of human MCL1 binding to BIM-BH3 peptide | Q07820 | GST-MCL1 / FITC-Bim-BH3 fluorescence polarization | hit rate 0.68% among 320,000 | inhibition, % at 10.9 µM | AID 2057;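 active means inhibition above the mean inhibition of all tested compounds plus 3 SD, set per campaign, cut at about 40% in these data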;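 further: 0% = DMSO wells and 100% = unlabeled Bim-BH3 peptide control; higher means more loss of mP so more displacement of Bim peptide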
BCLXL inh confirm: counter-screen for MCL1 inhibitors: confirmation of human Bcl-xL inhibitors; hit rate 54% among 1,700; GST-Bcl-xL / FITC-Bim BH3 peptide FP binding; inhibition, % at 10.9 µM; shares compounds with MCL1 BIM primary; AID 2166;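 active means inhibition above a cutoff equal to the mean inhibition of all tested compounds plus 3 SD, cut at about 30% in these data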;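 further: 0% = DMSO wells and 100% = unlabeled Bim BH3 control peptide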
MCL1 inh confirm: MCL1-BIM-BH3 interaction inhibition, confirmation; shares compounds with MCL1 BIM primary; GST-MCL1 / FITC-Bim-BH3 fluorescence polarization; inhibition, % at 10.9 µM; hit rate 61% among 1,700; AID 2168;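 active means inhibition above the average of all tested compounds plus 3 SD, cut at about 40% in these data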;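 further: 0% = DMSO wells and 100% = unlabeled Bim-BH3 control peptide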
Active calls of the source: *; nt = no result shown; + = active, no number. The list is not random: actives were taken first. Their share in the collection is about 2.2%.

SMILES	EBV gp42 inh	Mcl-1 Bim block	RBBP9 inh	Mcl1-Noxa inh	Mcl1-Bid inh	MCL1 BIM primary	BCLXL inh confirm	MCL1 inh confirm
O=C(O)C1Nc2c(O)cc(Cl)c([N+](=O)[O-])c2C2C=CCC12 (configuration not stated)	87*	9	7	105*	97*	101*	43*	101*
CCOC(=O)c1nn(-c2ccccc2)c(=O)c(C#N)c1C	-8	2	-5	-2	21	-6	nt	nt
O=C(O)c1cccc(NC(=S)N/N=C/c2cccc(O)c2)c1	-16	0	3	17	-36	21	nt	nt
COc1cccc(C2C3CN(C)CC=C3C(C#N)=C(N)C2(C#N)C#N)c1OC (configuration not stated)	78*	-2	-3	-10	-21	135*	77*	97*
CCCCC1=CC2=C(c3ccco3)C(=O)C(C)(OC(=O)c3ccc(OC)cc3)C(=O)C2=CN1Cc1ccc(OC)cc1 (configuration not stated)	12	nt	nt	17	-91	nt	nt	nt
COc1ccc(C(C)=O)cc1CSc1ccc2c(c1)OCCO2	nt	nt	nt	nt	nt	7	nt	nt
COc1ccccc1N(CCC#N)C(=O)CSc1nnc2ccccn12	nt	nt	nt	nt	nt	-7	nt	nt
CC1(O)C(=O)C=C2C=C(c3ccsc3)OC=C2C1=O (configuration not stated)	nt	nt	nt	nt	nt	52*	33*	73*
CN1Cc2c(N)cccc2C(c2ccccc2)C1 (configuration not stated)	29	-3	-10	8	0	92*	26	25
CN(C(=O)c1ccc(Br)o1)C1CCCCC1	nt	nt	nt	nt	nt	4	nt	nt
O=C(CSc1nnc(-c2ccco2)c(-c2ccco2)n1)c1ccccc1	-4	1	-9	96*	40	43*	43*	78*
O=C(O)c1ccc(Cl)c2c1C1C=CCC1C(c1ccccn1)N2 (configuration not stated)	28	5	-3	89*	56*	115*	58*	82*
CC(=O)NCC(c1cccs1)S(=O)(=O)c1ccc(F)cc1 (configuration not stated)	nt	nt	nt	nt	nt	1	nt	nt
COCCN(C(=O)COC(=O)c1cc2c(s1)CCC2)c1c(N)n(Cc2ccccc2)c(=O)[nH]c1=O	nt	nt	nt	nt	nt	91*	40*	88*
O=C1NC(=O)/C(=C\c2ccc(O)cc2O)S1	34	2	0	95*	-41	50*	94*	133*
c1ccc(-c2nnc(-c3ccccn3)c(-c3ccccn3)n2)nc1	-1	nt	-6	4	-3	7	nt	nt
CCCCC1=CC2=C(c3ccco3)C(=O)C(C)(OC(=O)c3ccc(OC)cc3)C(=O)C2=CN1C1CCCC1 (configuration not stated)	nt	nt	nt	nt	nt	135*	64*	79*
COc1cc2c3nnc(-c4ccc(F)cc4)c-3cn(Cc3ccccc3)c2cc1OC	-44	1	-6	-12	-25	68*	64*	63*
CC(C)Oc1ccc(CC(=O)NNC(=S)Nc2ccccc2)cc1	0	nt	1	-48	-143	186*	-29	-53
CC(=O)N/N=C/c1cc(C(C)C)cc(/C=N/NC(C)=O)c1O	71*	0	1	-8	-27	100*	92*	101*
CC(=O)Nc1cc2c(cc1NC(=O)Cn1nnc(-c3ccc(C)o3)n1)OCCO2	0	1	-2	12	4	5	nt	nt
Clc1ccc2nc3c4ccccc4cnn3c2c1	-3	3	-7	6	1	5	nt	nt
